Results: ChEMBL document CHEMBL4138220, “A fluorine scan of a tubulin polymerization inhibitor isocombretastatin A-4: Design, synthesis, molecular modelling, and biological evaluation” (Eur J Med Chem, 2018)
The source made the active and inactive calls. No cut-off for these calls is given here.

Tests used:
HCT-116 [1] = assay: Antiproliferative activity against human HCT116 cells after 72 hrs by resazurin-based fluorescence assay; assay type: functional, cell-based; details: HCT-116, 72 h
K-562R = assay: Antiproliferative activity against human K562R cells after 72 hrs by resazurin-based fluorescence assay; assay type: functional, cell-based
In short: (§1)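 CellTiter-Blue viability. Cells plated at 5 × 10^3 per well and cultured 24 h, then given compound in DMSO (under 0.1%) for 72 h. Resazurin added for 2 h, fluorescence read at ex 560/em 590 nm. […] Run in triplicate. U87-MG grown in DMEM (4.5 g/L glucose, 10% FCS, 1% glutamine). K562, K562R (doxorubicin-resistant), A549 and MCF7 grown in RPMI 1640 (10% FCS, 1% glutamine). All kept at 37 °C, 5% CO2.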

[2] = Inhibition of sheep brain tubulin polymerization assessed as reduction in rate of microtubule assembly by DAPI-fluorescence based assay; set-up: species or system Ovis aries
In short: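 Sheep brain tubulin purified by two assembly–disassembly cycles, about 10 µM in buffer at pH 6.6 with MgCl2, EGTA and 1 mm GTP. Assembly followed continuously at 37 °C by DAPI fluorescence. IC50 is the concentration halving the maximum assembly rate versus no compound. Reference compounds run the same day. Average of three experiments.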

MCF7 = assay: Antiproliferative activity against human MCF7 cells after 72 hrs by resazurin-based fluorescence assay; assay type: functional, cell-based; details: MCF7, 72 h; in short: as §1
A549 [3] = assay: Antiproliferative activity against human A549 cells after 72 hrs by resazurin-based fluorescence assay; assay type: functional, cell-based; details: A549, 72 h
U-87 MG [4] = assay: Antiproliferative activity against human U87 cells after 72 hrs by resazurin-based fluorescence assay; assay type: functional, cell-based, U-87MG ATCC; in short: as §1
[5] = Metabolic stability in human liver microsomes at 5 uM preincubated for 5 mins followed NADPH addition measured after 120 mins by UPLC-MS/MS analysis; assay type: ADME, microsome; details: read-out: Stability
PBL [6] = assay: Cytotoxicity against human PBL cells assessed as reduction in cell viability after 72 hrs by MTS assay; assay type: cell-based
In short: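 PBMCs from healthy donors were isolated on a Ficoll gradient and cultured overnight at 37°C in RPMI-1640 with 10% FCS. Non-adherent cells were set at 5 × 10⁵/mL with PHA 2.5 µg/mL (proliferating) or without it (quiescent). Serial dilutions 0.001–25 µM final (10 mM DMSO stocks) were applied for 72 h at 37°C, and viability was read by MTS.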

K562 = assay: Antiproliferative activity against human K562 cells after 72 hrs by resazurin-based fluorescence assay; assay type: functional, cell-based; details: K562, 72 h; in short: as §1
[7] = Increase in PGF2alpha-induced contractile response in isolated Wistar rat aorta rings at 10 uM after 10 mins; assay type: tissue-based
In short: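 Rat aortic rings 2–3 mm in PSS at 37°C, 95% O₂/5% CO₂, pH 7.4, isometric tension at 2 g resting force. Rings were kept if K60 contraction was ≥1.5 g and ACh (10 µM) relaxation ≥15%. Compound (10 µM) or DMSO 0.1% was given for 10 min, then cumulative PGF2α 1 nM–30 µM. Hill fits gave pD2 and Emax as % of K60. N = 6.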

[8] = Metabolic stability in human plasma at 5 uM after 120 mins by UPLC-MS/MS analysis; assay type: ADME, cell-free; details: read-out: Stability
In short: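 Compound at 5 µM in human plasma at 37°C, sampled from 0 to 120 min. Stopped with acetonitrile, centrifuged, supernatant dried under nitrogen and reconstituted in 0.2% formic acid water/methanol 75/25. Measured by UPLC-MS/MS as % remaining. Procaine was the positive control.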

[9] = Intrinsic clearance in human liver microsomes at 5 uM preincubated for 5 mins followed by NADPH addition measured after 45 mins by UPLC-MS/MS analysis; assay type: ADME, microsome; details: read-out: CLH
PBL [10] = assay: Cytotoxicity against human PBL cells assessed as reduction in cell proliferation after 72 hrs by MTS assay
[11] = Metabolic stability in human liver microsomes at 5 uM after 120 mins in absence of NADPH by UPLC-MS/MS analysis; assay type: ADME, microsome; details: read-out: Stability
[12] = Induction of basal contraction tone in isolated Wistar rat aorta rings at 10 uM after 10 mins in presence K60 solution (reference value: 0.2 +/- 0.2%); assay type: tissue-based
U-87 MG [13] = assay: Cell cycle arrest in human U87MG cells assessed as accumulation at G2/M phase at 20 nM after 24 hrs by propidium iodide staining based flow cytometry; assay type: functional; details: U-87MG ATCC
In short: (§2)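 Exponentially growing HCT116 (RPMI 1640) or U87-MG (DMEM, 4.5 g/L glucose) cells, each medium with 10% FCS and 1% glutamine, treated 24 h at 20 nM in DMSO, with a DMSO control. DNA content measured by propidium iodide staining and flow cytometry.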

HCT-116 [14] = assay: Cell cycle arrest in human HCT116 cells assessed as accumulation at G2/M phase at 20 nM after 24 hrs by propidium iodide staining based flow cytometry; assay type: functional; in short: as §2
Tubulin (Homo sapiens) [15] = molecular target: T1, Tubulin (Homo sapiens) (UniProt P68371+Q9H4B7+P0DPH7+P68366+Q13509+Q71U36+P04350+Q3ZCM7+P07437+P68363+Q9BQE3+Q6PEY2+Q13885+Q9BVA1+Q9BUF5); assay: Inhibition of tubulin polymerization in human U87MG cells assessed as formation of disorganized actin network at 10 nM after 24 hrs by Hoechst-33258 staining based inverted microscopy; assay type: cell-based
In short: (§3)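 U87-MG on chamber slides, 24 h with 5 or 10 nM, control 0.1% DMSO. Fixed in 2% paraformaldehyde, permeabilized with 0.25% Triton X-100, blocked with BSA/goat serum. Stained with mouse anti-β-tubulin overnight at 4°C, then Alexa 647 anti-mouse plus Hoechst 33258 for 2 h, then Alexa 488 phalloidin for F-actin. Imaged on an inverted microscope with a 60X oil objective.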

Tubulin (Homo sapiens) [16] = molecular target: T1, Tubulin (Homo sapiens); assay: Inhibition of tubulin polymerization in human U87MG cells assessed as formation of disorganized microtubule network at 5 nM after 24 hrs by Hoechst-33258 staining based inverted microscopy; assay type: cell-based; in short: as §3
Tubulin (Homo sapiens) [17] = molecular target: T1, Tubulin (Homo sapiens); assay: Inhibition of tubulin polymerization in human U87MG cells assessed as multinucleation at 10 nM after 24 hrs by Hoechst-33258 staining based inverted microscopy; assay type: cell-based; in short: as §3
Tubulin (Homo sapiens) [18] = molecular target: T1, Tubulin (Homo sapiens); assay: Inhibition of tubulin polymerization in human U87MG cells assessed as shrinkage of microtubule spindles at 10 nM after 24 hrs by Hoechst-33258 staining based inverted microscopy; assay type: cell-based; in short: as §3
A549 [19] = assay: Potency index, ratio of combretastatin A-4 IC50 to compound IC50 for antiproliferative activity against human A549 cells; assay type: functional

C=C(c1ccc(OC)c(N)c1)c1cc(F)c(F)c(F)c1
IC50 (HCT-116 [1]): 100 nM

C=C(c1ccc(OC)c(O)c1)c1cc(OC)c(OC)c(OC)c1
IC50 (K-562R): 2.2 nM | IC50 [2]: 2000 nM | IC50 (MCF7): 8 nM | IC50 (A549 [3]): 20 nM | IC50 (U-87 MG [4]): 8 nM

C=C(c1ccc(OC(F)F)c(N)c1)c1cc(OC)c(OC)c(OC)c1
IC50 (K-562R): 0.15 nM | remaining at 2 h, 5 µM [5]: 3.3% | IC50 (PBL [6]): > 10000 nM | IC50 (K562): 4 nM | IC50 [2]: 400 nM | pD2 [7]: 5.87 | remaining at 2 h, 5 µM [8]: 100% | microsomal CLint at 5 µM [9]: 13.6 µL/min/mg | IC50 (PBL [10]): > 10000 nM | remaining at 2 h, 5 µM [11]: 9% | IC50 (MCF7): 2 nM | IC50 (A549 [3]): 2.2 nM | IC50 (HCT-116 [1]): 1 nM | Activity [12]: 2.2% | IC50 (U-87 MG [4]): 0.6 nM

COc1ccc(C(c2cc(OC)c(OC)c(OC)c2)C(F)F)cc1O (stereo not given)
IC50 (HCT-116 [1]): 30 nM

C=C(c1ccc(OC(F)(F)F)cc1)c1cc(OC)cc(OC)c1
IC50 (HCT-116 [1]): > 10000 nM

COc1ccc(C(C)c2cc(OC)c(OC)c(OC)c2)cc1OC(F)(F)F (stereo not given)
IC50 (HCT-116 [1]): > 10000 nM

COc1ccc(C(=C(F)F)c2cc(OC)c(OC)c(OC)c2)cc1N
Activity (U-87 MG [13]): Active | IC50 (K-562R): 0.1 nM | remaining at 2 h, 5 µM [5]: 13.6% | IC50 (PBL [6]): > 10000 nM | IC50 (K562): 0.4 nM | Activity (HCT-116 [14]): Active | inhibition (Tubulin (Homo sapiens) [15]): Active | inhibition (Tubulin (Homo sapiens) [16]): Active | IC50 [2]: 2000 nM | pD2 [7]: 5.94 | inhibition (Tubulin (Homo sapiens) [17]): Active | remaining at 2 h, 5 µM [8]: 100% | microsomal CLint at 5 µM [9]: 43 µL/min/mg | inhibition (Tubulin (Homo sapiens) [18]): Active | Ratio IC50 (A549 [19]): 90 | IC50 (PBL [10]): > 10000 nM | remaining at 2 h, 5 µM [11]: < 5% | IC50 (MCF7): 1.5 nM | IC50 (A549 [3]): 2 nM | IC50 (HCT-116 [1]): 0.9 nM | Activity [12]: 2.1% | IC50 (U-87 MG [4]): 0.2 nM

COc1cc(C(C)c2ccc(OC(F)(F)F)c(F)c2)cc(OC)c1OC (stereo not given)
IC50 (HCT-116 [1]): 5000 nM

COc1cc(C(=C(F)F)c2ccc(OC(F)F)c(N)c2)cc(OC)c1OC
IC50 (HCT-116 [1]): 9.14 nM

C=C(c1ccc(OC(F)(F)F)cc1)c1c(OC)cc(OC)cc1OC
IC50 (HCT-116 [1]): > 10000 nM

C=C(c1ccc(OC)c(F)c1)c1cc(OC)c(OC)c(OC)c1
IC50 (K-562R): 2 nM | IC50 (K562): 6 nM | IC50 [2]: 4000 nM | IC50 (MCF7): 1 nM | IC50 (A549 [3]): 8 nM | IC50 (HCT-116 [1]): 7 nM | IC50 (U-87 MG [4]): 8 nM

C=C(c1ccc(OC)c(OC(F)(F)F)c1)c1cc(OC)c(OC)c(OC)c1
IC50 (HCT-116 [1]): 1500 nM

COc1ccc(C(C)c2cc(OC)c(OC)c(OC)c2)cc1F (stereo not given)
IC50 (HCT-116 [1]): 85 nM

COc1cc(C(C)c2ccc(OC(F)(F)F)cc2)cc(OC)c1OC (stereo not given)
IC50 (HCT-116 [1]): > 10000 nM

COc1cc(C(C)c2ccc(OC(F)(F)F)c(N)c2)cc(OC)c1OC (stereo not given)
IC50 (HCT-116 [1]): 3000 nM

C=C(c1ccc(OC(F)(F)F)c(F)c1)c1cc(OC)c(OC)c(OC)c1
IC50 (HCT-116 [1]): 2000 nM

COc1ccc(C(=C(F)F)c2cc(OC)c(OC)c(OC)c2)cc1O
IC50 (K-562R): 0.2 nM | remaining at 2 h, 5 µM [5]: 5% | IC50 (K562): 2.2 nM | IC50 [2]: 2000 nM | remaining at 2 h, 5 µM [8]: 100% | microsomal CLint at 5 µM [9]: 64 µL/min/mg | remaining at 2 h, 5 µM [11]: 20% | IC50 (MCF7): 0.6 nM | IC50 (A549 [3]): 2 nM | IC50 (HCT-116 [1]): 2 nM | IC50 (U-87 MG [4]): 0.3 nM

COc1ccc(/C=C\c2cc(OC)c(OC)c(OC)c2)cc1O [COMBRETASTATIN A4]
IC50 (K-562R): 23 nM | IC50 (PBL [6]): > 10000 nM | IC50 (K562): 6 nM | IC50 [2]: 2100 nM | pD2 [7]: 5.73 | IC50 (PBL [10]): 100 to 500 nM | IC50 (MCF7): 8 nM | Activity [12]: 0.7% | IC50 (U-87 MG [4]): 3 nM

COc1cc(C(C)c2ccc(OC(F)F)c(N)c2)cc(OC)c1OC (stereo not given)
IC50 (HCT-116 [1]): 18 nM

C=C(c1cc(OC)cc(OC)c1)c1ccc(OC(F)(F)F)c([N+](=O)[O-])c1
IC50 (HCT-116 [1]): > 10000 nM

C=C(c1ccc(OC)c(N)c1)c1cc(OC)c(OC)c(OC)c1
IC50 (K-562R): 2 nM | remaining at 2 h, 5 µM [5]: 11.6% | IC50 (K562): 5 nM | IC50 [2]: 2200 nM | pD2 [7]: 5.79 | remaining at 2 h, 5 µM [8]: 94% | microsomal CLint at 5 µM [9]: 46 µL/min/mg | remaining at 2 h, 5 µM [11]: 6% | IC50 (MCF7): 2.9 nM | IC50 (A549 [3]): 7 nM | IC50 (HCT-116 [1]): 2 nM | Activity [12]: 1.6% | IC50 (U-87 MG [4]): 9 nM

C=C(c1ccc(OC(F)(F)F)cc1)c1cc(OC)c(OC)c(OC)c1
IC50 (HCT-116 [1]): 5000 nM

C=C(c1ccc(OC(F)F)c(N)c1)c1cc(C)nc2ccccc12
IC50 (HCT-116 [1]): 20.2 nM

C=C(c1ccc(OC(F)(F)F)c(N)c1)c1cc(OC)c(OC)c(OC)c1
IC50 (HCT-116 [1]): 200 nM

C=C(c1cc(OC)c(OC)c(OC)c1)c1ccc(OC(F)(F)F)c([N+](=O)[O-])c1
IC50 (HCT-116 [1]): 4000 nM
